Series [1] is described as follows: Cytotoxicity against human U2OS cells assessed as cell viability at highest non-toxic concentration.
Series [2] has as its system Human immunodeficiency virus 1. Description: Antiretroviral activity against HIV-1 based virus like particles infected in U2OS cells. The class given is functional, organism-based. The settings on record: Human immunodeficiency virus 1, U2OS.
The subject of series [3] is Human immunodeficiency virus 1. Description: Antiretroviral activity against HIV-1 infected in TZM-bl cells after 48 hrs by luciferase assay. The note with it: Human immunodeficiency virus 1, TZM-bl.
Series [4] can be described thus: Selectivity index, ratio of CC50 for human U2OS cells to IC50 for HIV-1 based virus like particles infected in U2OS cells. The class given is functional.
A short description of series [5]: Selectivity index, ratio of CC50 for human TZM-bl cells to IC50 for HIV-1 infected in TZM-bl cells. The class given is functional.
For series [6], the target named is Human immunodeficiency virus type 1 reverse transcriptase (Human immunodeficiency virus 1) (UniProt Q72547). Description: Inhibition of recombinant HIV-1 reverse transcriptase at 500 uM using 234 nt long RNA template after 10 mins by liquid scintillation analysis. The gist of the method:
(§1)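 Cell-free DNA polymerase assay with recombinant HIV-1 reverse transcriptase (1 unit). Nucleotides: dATP/dGTP/dTTP, cold dCTP and [³³P]dCTP. Enzyme and compound preincubated 10 min at room temperature. Synthesis started with annealed 234-nt RNA template/18-nt DNA primer. Filter-bound radioactivity counted by liquid scintillation. DMSO served as negative control.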

For series [7], the system named is Human immunodeficiency virus 1. Briefly: Antiretroviral activity against HIV-1 based virus like particles infected in U2OS cells assessed as Gluc activity at highest non-toxic concentration. The class given is functional.
The nature of series [8]: Cytotoxicity against human U2OS cells. The class given is cell-based. The gist of the method: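 Cytotoxicity measured by real-time impedance monitoring (xCELLigence RTCA DP) in U2OS cells kept in IMDM with 10% FBS and Pen/Strep. Compounds tested at several concentrations. Viability compared with 0.5% DMSO vehicle-treated cells. Highest non-toxic concentration defined as the level lowering viability by less than 20%.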

Series [9] deals with Human immunodeficiency virus type 1 reverse transcriptase (Human immunodeficiency virus 1, UniProt Q72547). Description: Inhibition of recombinant HIV-1 reverse transcriptase using 234 nt long RNA template after 10 mins by liquid scintillation analysis. The essentials:
as §1

The nature of series [10]: Cytotoxicity against human TZM-bl cells. The class given is cell-based.

pIC50: −log10 of the molar value. Calls of active or inactive are those of the source.

`CCOC(=O)c1c2cccccc-2c(C(=O)OCC)c1O`: in series [1], the viability was 80%. Further, the negative-log IC50 (pIC50) in series [2] is 5.36; in [3], 4.70; in series [9], 3.98. The “Ratio CC50/IC50” value in series [4] stood at 16.4; in series [5] it was 3. For the same molecule, the inhibition result in [6] is “Active”. In addition, the Activity in series [7] was 3.5%. Moreover, the results for the CC50 in series [8] and in [10] were 72.2 µM and 65 µM, respectively.
Consider `Clc1cc(-c2ccccc2)c2cccccc1-2`, for which, in series [1], the viability was found to be 88%. Besides, the Activity in series [7] is recorded as 94%.
With `Cc1ccnc2c1NC(=O)c1cccnc1N2C1CC1` [NEVIRAPINE], in [7], the Activity is listed as 0.01%.
As to `Clc1cc(N2CCOCC2)c2cccccc1-2`, the viability in series [1] was 80%. Moreover, the Activity in series [7] amounted to 98%.
In the same order, the values of `Clc1cc(Br)c2cccccc1-2` are 101% and 32%.
In the same order, the values of `c1ccc(-c2cc(-c3ccccc3)c3cccccc2-3)cc1` are 80% and 124%.
The matching figures for `Brc1cc(Br)c2cccccc1-2`: 96% and 36%.
Turning to `CCOC(=O)c1ncc(-c2ccc3cccccc2-3)cc1F`, the viability in series [1] amounted to 86%. The Activity in series [7] is recorded as 80%.
For `CCOC(=O)c1c(O)cc2cccccc1-2`, the viability in series [1] amounted to 89%. In [2], this molecule had a pIC50 of 5.00. In addition, the “Ratio CC50/IC50” value in [4] worked out at 34.1. The Activity in [7] worked out at 6.4%. In addition, the CC50 in series [8] was found to be 344 µM; in [10], 260 µM.
`CCOC(=O)c1ccc2cccccc1-2`: the viability in [1] is 85%. This molecule showed a pIC50 in series [2] of under 4.12. For the same molecule, in [7], the Activity was 52%.
Take `Cc1cc(S(=O)(=O)[O-])c2c(C)ccc(C(C)C)cc1-2.[Na+]` [SODIUM GUALENATE]: the viability in series [1] came to 91%. Moreover, the Activity in series [7] stood at 154%.
In the same order, the values of `O=C(O)c1cccc(-c2cc(Cl)c3cccccc2-3)c1` are 92% and 103%.
The matching figures for `Clc1cc(-c2ccncc2)c2cccccc1-2`: 80% and 36%.
As to `Clc1c2cccccc-2c(Cl)c1-c1cncnc1`, in [1], the viability is 80%. Further, in series [7], the Activity worked out at 141%.
Regarding `Oc1cc2cccccc-2c1`, the viability in series [1] was 80%. For the same molecule, the pIC50 was 5.66 in series [2] and 5.07 in [3]. Besides, the “Ratio CC50/IC50” value stood at 12.2 in [4] and 7 in [5]. For the same molecule, in series [7], the Activity is recorded as 51%. In addition, the CC50 in [8] came out at 26.8 µM; in [10], 60 µM.
Take `N#Cc1cccc(-c2ccc3cccccc2-3)c1`: the viability in series [1] stood at 80%. The Activity in series [7] stood at 63%.
In the same order, the values of `Cc1ccc(C(C)C)cc2c(C)ccc1-2` [GUAIAZULEN] are 106% and 48%.
The matching figures for `CCOC(=O)c1ccc(-c2cc(C(=O)OCC)c3cccccc2-3)o1`: 83% and 70%.

The term viability denotes a read-out of living cells in per cent, often relative to untreated cells. A word on the pIC50: it is the negative decadic logarithm of the IC50, by convention in mol/L. The CC50 is the concentration that lowers cell viability or growth by half. A high value points to lower toxicity to the cells.

(Values after ChEMBL document CHEMBL3769349, “Antiretroviral (HIV-1) activity of azulene derivatives” (Bioorg Med Chem, 2016).)
